Test results: ChEMBL document CHEMBL5357066, “Development of Novel Membrane Disrupting Lipoguanidine Compounds Sensitizing Gram-Negative Bacteria to Antibiotics” (ACS Med Chem Lett, 2024)
Activity calls are given as the source filed them. The rule behind the calls is not given here.

How the values were obtained:
[1] = test system: Cell membrane; experiment: Induction of outer membrane permeabilization in Acinetobacter baumannii AYE assessed as increase fluorescence intensity by measuring NPN uptake factor measured immediately for 2 hrs by fluorescence based analysis; assay type: subcellular
Method in brief: (§1)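 NPN outer-membrane uptake. Overnight TSB cultures (37 °C, 200 rpm) were subcultured 1:20 for 2 h to mid-log, washed, and resuspended in 5 mM HEPES with 5 mM glucose, pH 7.2. Cells were mixed with assay buffer containing 10 µM NPN, then with compound, polymyxin B (positive control) or buffer. Fluorescence (ex 350, em 420 nm) was monitored immediately for 2 h.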

[2] = test system: Klebsiella pneumoniae; experiment: Synergistic antibacterial activity against Klebsiella pneumoniae NCTC 13368 assessed as reduction in rifampicin MIC at 8 to 64 microg/ml incubated for overnight by microbroth dilution checkerboard assay; assay type: functional, organism-based; conditions: dose 8-64 µg/ml
Method in brief: (§2)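 Checkerboard microdilution under MIC conditions (TSB, overnight, 37 °C). Two-fold series of each agent were combined on one plate before bacteria were added, and single-agent MICs were measured on the same plate. FIC = sum of combination MIC/alone MIC for each agent, taken from the most synergistic well. Three independent repeats, mean ± SD. ≤0.5 was taken as strong synergy and 0.5–<1 as weak.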

[3] = test system: Pseudomonas aeruginosa; experiment: Synergistic antibacterial activity against Pseudomonas aeruginosa PAO1 assessed as reduction in rifampicin MIC at 8 to 32 microg/ml incubated for overnight by microbroth dilution checkerboard assay; assay type: functional, organism-based; conditions: dose 8-32 µg/ml
Method in brief: (§3)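 Broth microdilution in Tryptic Soy Broth, with rifampicin in a 2-fold dilution series combined with the second agent. Bacteria were grown overnight in TSB, back-diluted, then incubated with the compounds overnight at 37 °C. MIC was taken as the lowest concentration with no visible growth (<0.1 OD600).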

[4] = test system: Pseudomonas aeruginosa; experiment: Synergistic antibacterial activity against Pseudomonas aeruginosa NCTC 13437 assessed as reduction in rifampicin MIC at 8 to 32 microg/ml incubated for overnight by microbroth dilution checkerboard assay; assay type: functional, organism-based; conditions: dose 8-32 µg/ml; method in brief: as §3
[5] = test system: Pseudomonas aeruginosa; experiment: Potentiation of doxycycline induced antibacterial activity against Pseudomonas aeruginosa NCTC 13437; assay type: functional, organism-based
[6] = test system: Escherichia coli; experiment: Potentiation of doxycycline induced antibacterial activity against Escherichia coli NCTC 12923; assay type: functional, organism-based
[7] = Toxicity in Galleria mellonella larvae assessed as reduction in animal survival at 10 to 50 mg/kg measured for 120 hrs; assay type: organism-based; conditions: in vivo, dose 10-50 mg/kg
Method in brief: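 Wax moth larvae, assumed 300 mg mean weight with 50 µL haemolymph, 10 per group. Each was injected via the front proleg with 10 µL of compound at 50, 20 or 10 mg/kg, or PBS only. Larvae were held at 37 °C for 5 days and scored live/dead every 24 h; dead meant no response to physical stimuli.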

[8] = test system: Cell membrane; experiment: Induction of outer membrane permeabilization in Pseudomonas aeruginosa NCTC 13437 assessed as increase fluorescence intensity by measuring NPN uptake factor measured immediately for 2 hrs by fluorescence based analysis; assay type: subcellular; method in brief: as §1
[9] = test system: Pseudomonas aeruginosa; experiment: Potentiation of doxycycline induced antibacterial activity against Pseudomonas aeruginosa PAO1; assay type: functional, organism-based
[10] = test system: Klebsiella pneumoniae; experiment: Synergistic antibacterial activity against Klebsiella pneumoniae NCTC 13368 assessed as fractional inhibitory concentration index incubated for overnight in presence of rifampicin by microbroth dilution checker board assay; assay type: functional; method in brief: as §2
[11] = test system: Pseudomonas aeruginosa; experiment: Synergistic antibacterial activity against Pseudomonas aeruginosa NCTC 13437 assessed as fractional inhibitory concentration index incubated for overnight in presence of rifampicin by microbroth dilution checker board assay; assay type: functional
Method in brief: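 Checkerboard microdilution in Tryptic Soy Broth, run like the MIC assay. Overnight TSB cultures were back-diluted to OD 0.01 and added 1:1 to the combined two-fold series of both agents, then incubated overnight at 37 °C. Growth/no-growth was called at <0.1 OD600. MICs alone were read on the same plates. FIC index came from the most synergistic well; three independent repeats, mean ± SD.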

[12] = test system: Klebsiella pneumoniae; experiment: Potentiation of doxycycline induced antibacterial activity against Klebsiella pneumoniae NCTC 13368; assay type: functional, organism-based
[13] = test system: Acinetobacter baumannii; experiment: Synergistic antibacterial activity against Acinetobacter baumannii ATCC 17978 assessed as reduction in rifampicin MIC at 32 microg/ml incubated for overnight by microbroth dilution checkerboard assay; assay type: functional, organism-based; conditions: dose 32.0 µg/ml; method in brief: as §2
[14] = test system: Cell membrane; experiment: Induction of outer membrane permeabilization in Pseudomonas aeruginosa PAO1 assessed as increase fluorescence intensity by measuring NPN uptake factor measured immediately for 2 hrs by fluorescence based analysis; assay type: subcellular; method in brief: as §1
[15] = test system: Acinetobacter baumannii; experiment: Synergistic antibacterial activity against Acinetobacter baumannii AYE assessed as reduction in rifampicin MIC at 32 microg/ml incubated for overnight by microbroth dilution checkerboard assay; assay type: functional, organism-based; conditions: dose 32.0 µg/ml; method in brief: as §2
[16] = test system: Klebsiella pneumoniae; experiment: Synergistic antibacterial activity against Klebsiella pneumoniae M6 assessed as reduction in rifampicin MIC at 8 to 32 microg/ml incubated for overnight by microbroth dilution checkerboard assay; assay type: functional, organism-based; conditions: dose 8-32 µg/ml; method in brief: as §3
[17] = test system: Klebsiella pneumoniae; experiment: Potentiation of doxycycline induced antibacterial activity against Klebsiella pneumoniae M6; assay type: functional, organism-based
[18] = test system: Escherichia coli; experiment: Synergistic antibacterial activity against Escherichia coli NCTC 12923 assessed as reduction in rifampicin MIC at 32 microg/ml incubated for overnight by microbroth dilution checkerboard assay; assay type: functional, organism-based; conditions: dose 32.0 µg/ml; method in brief: as §2
[19] = test system: Cell membrane; experiment: Induction of outer membrane permeabilization in Acinetobacter baumannii ATCC 17978 assessed as increase fluorescence intensity by measuring NPN uptake factor measured immediately for 2 hrs by fluorescence based analysis; assay type: subcellular; method in brief: as §1

CCCCCCCCCCNC(=N)NCCCCN
Activity [1]: > 1 | Activity [2]: Active | Activity [3]: Active | Activity [4]: Active | Activity [5]: Active | Activity [6]: Active | Activity [7]: Non-Toxic | Activity [8]: > 1 | Activity [9]: Active | fractional inhibitory concentration index (FICI) [10]: 0.1 | fractional inhibitory concentration index (FICI) [11]: 0.15 | Activity [12]: Active | Activity [13]: Active | Activity [14]: > 1 | Activity [15]: Active | Activity [16]: Active | Activity [17]: Active | Activity [18]: Active | Activity [19]: > 1
